PMC5633258 (International Journal for Parasitology: Drugs and Drug …, 2017)

T1: LdAI (Leishmania donovani, UniProt A0A3Q8IA09)
T1 sequence (A0A3Q8IA09 1-398): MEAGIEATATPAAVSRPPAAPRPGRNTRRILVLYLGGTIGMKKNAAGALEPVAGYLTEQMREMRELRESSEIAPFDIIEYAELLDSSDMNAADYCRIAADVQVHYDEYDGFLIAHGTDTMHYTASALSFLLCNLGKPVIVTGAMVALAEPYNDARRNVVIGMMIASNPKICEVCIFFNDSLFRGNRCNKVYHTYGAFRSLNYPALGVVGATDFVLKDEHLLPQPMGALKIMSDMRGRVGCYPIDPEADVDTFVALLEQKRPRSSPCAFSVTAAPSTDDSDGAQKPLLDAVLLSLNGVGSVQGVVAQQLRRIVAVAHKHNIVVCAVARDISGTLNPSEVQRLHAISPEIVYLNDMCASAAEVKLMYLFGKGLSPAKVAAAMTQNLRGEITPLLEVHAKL


Key:
LdAI [1] = target: T1, LdAI; assay: Isothermal titration calorimetry with LdAI; type: binding; settings: for N (Drug/LdAI) / TΔS / ΔH / ΔG: ITC, direct titration; for N (Drug/LdAI) / TΔS / ΔH: 3 μM LdAI, 298 K; for ΔG: ΔG= ΔH−TΔS
How it was run: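 Direct ITC at 298 K in 20 mM Tris, 150 mM NaCl, pH 8.0. LdAI in the cell was titrated with test compound: one small injection, then 25 injections. Heats of dilution were normalised by buffer titrations. A single-site model with Levenberg–Marquardt nonlinear fitting gave Ka, ΔH and ΔS, and ΔG was calculated as ΔH − TΔS.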

LdAI [2] = target: T1, LdAI; assay: Fluorometric titration of ligands with LdAI; type: binding
How it was run: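 Fluorometric titrations at 298 K in 20 mM Tris, 150 mM NaCl, pH 8.0. Constant enzyme was titrated with increasing ligand (Asp, Glu or test compound), with a 300 s pre-scan delay. Excitation was 274 nm and emission was recorded 290–400 nm. Kd came from a single-site specific binding fit, Y = Bmax*X/(Kd + X).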

LdAI [3] = target: T1, LdAI; assay: Competitive inhibition assay, Gln hydrolysis kinetics; type: biochemical; settings: Gln as substrate, LdAI alone, no inhibitor
[4] = tested on: LdAI transfected amastigotes (WT-LdAI); assay: MTT survival of LdAI transfected axenic amastigotes; type: cell-based, Leishmania donovani
[5] = tested on: LdAI transcript in axenic amastigotes; assay: Real-time PCR of LdAI expression, axenic amastigotes; type: cell-based, Leishmania donovani; settings: AmB treated vs untreated
[6] = tested on: pLP2-LdAI transfected promastigotes (WT-LdAI); assay: MTT survival of LdAI over-expressing promastigotes; type: cell-based, Leishmania donovani
[7] = tested on: L. donovani wild type AG83 (WT) promastigotes; assay: MTT survival of wild type promastigotes; type: cell-based; settings: Leishmania donovani, 48 h
How it was run: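 AG83 promastigotes were kept in M199 (pH 5.5) with 10% FBS. Late-exponential cells, diluted to 2 × 10^6/ml, were exposed to varying concentrations of test compound prepared in FBS-free M199 for 48, 72 and 96 h. Viability was read by MTT at 570 nm as % survival (mean, standard error, three independent experiments). IC50 came from a log(inhibitor) vs normalised response fit.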

[8] = tested on: LdAI transcript in promastigotes; assay: Semi quantitative RT-PCR and real-time PCR of LdAI expression, promastigotes; type: cell-based, Leishmania donovani; settings: 0.125 μg/ml AmB for 8 h vs untreated
[9] = substrate: NC(=O)CC[C@H](N)C(=O)O; assay: Competitive inhibition assay, Gln hydrolysis kinetics; type: biochemical, Leishmania donovani; settings: other: Gln as substrate, LdAI alone, no inhibitor; pH 8.0; 25.0 °C

Kd (LdAI [1])	N (Drug/LdAI) (LdAI [1])	TΔS (LdAI [1])	ΔH (LdAI [1])	ΔG (LdAI [1])	Kd (LdAI [2])	Molecule	further results
7700 nM	4.0 ± 0.7	0.64 kcal/mol	-6.34 ± 0.3 kcal/mol	-6.98 kcal/mol	2400 ± 400 nM	N[C@@H](CC(=O)O)C(=O)O [Asp, L-aspartic acid]	
						NC(=O)CC[C@H](N)C(=O)O [Gln, L-glutamine]	Vmax (LdAI [3]): 267.9 ± 7.6
5000 nM	2.14 ± 0.6	-18.38 kcal/mol	-25.6 ± 1.1 kcal/mol	-7.22 kcal/mol	11600 ± 1300 nM	N[C@@H](CCC(=O)O)C(=O)O [Glu, L-glutamic acid]	
						C[C@@H]1[C@H](O)[C@@H](C)/C=C/C=C/C=C/C=C/C=C/C=C/C=C/[C@H](O[C@@H]2O[C@H](C)[C@@H](O)[C@H](N)[C@@H]2O)C[C@@H]2O[C@](O)(C[C@@H](O)C[C@@H](O)[C@H](O)CC[C@@H](O)C[C@@H](O)CC(=O)O[C@H]1C)C[C@H](O)[C@H]2C(=O)O [AmB, Amphotericin B]	IC50 ([4]; Leishmania donovani, 48 h): 1900 ± 600 nM; lower IC90 in wild-type than in LdAI over-expressing parasites ([4]; amastigote form): eight; increase in IC50, LdAI transfected vs non-transfected ([4]; amastigotes): eight; increase in LdAI transcript expression (quantitative real time PCR) [5]: five; IC50 ([6]; Leishmania donovani, 48 h): 2200 ± 300 nM; lower IC90 in wild-type than in LdAI over-expressing parasites ([6]; promastigote form): three; increase in IC50, LdAI transfected vs non-transfected ([6]; promastigotes): three; IC50 [7]: 600 ± 70 nM; enhancement in LdAI transcription (semiquantitative PCR) [8]: 2.5 fold; increase in LdAI transcript expression (quantitative real time PCR) [8]: four
						LdAI (Leishmania donovani) (protein) MEAGIEATATPAAVSRPPAAPRPGRNTRRILVLYLGGTIGMKKNAAGALEPVAGYLTEQMREMRELRESSEIAPFDIIEYAELLDSSDMNAADYCRIAADVQVHYDEYDGFLIAHGTDTMHYTASALSFLLCNLGKPVIVTGAMVALAEPYNDARRNVVIGMMIASNPKICEVCIFFNDSLFRGNRCNKVYHTYGAFRSLNYPALGVVGATDFVLKDEHLLPQPMGALKIMSDMRGRVGCYPIDPEADVDTFVALLEQKRPRSSPCAFSVTAAPSTDDSDGAQKPLLDAVLLSLNGVGSVQGVVAQQLRRIVAVAHKHNIVVCAVARDISGTLNPSEVQRLHAISPEIVYLNDMCASAAEVKLMYLFGKGLSPAKVAAAMTQNLRGEITPLLEVHAKL	Km [9]: 9.5 ± 0.8 mM
